In ChEMBL document CHEMBL1123956, “Nitrosoureido nucleosides as potential inhibitors of nucleotide biosynthesis” (J Med Chem, 1988):
Values joined by “and” are separate entries in the source; they are usually repeats but may differ in a detail not shown here. Identical values can stand only once. Values belong to the compound of their own block, whether it stands above or below them.

Experiments:
HEp-2 = assay: Inhibition of colony formation of H.Ep-2 cells; format: functional, cell-based; details: Homo sapiens, read-out: I50
How it was run: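 H.Ep.-2 cells exposed to drug over a 12-day period. Colony formation was scored against untreated controls, and I50 was taken as the concentration giving 50% inhibition.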

L1210 [1] = assay: Inhibition of proliferation of L1210 cells; format: functional, cell-based; details: Mus musculus, read-out: I50
How it was run: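 L1210 cells in suspension culture with drug for 48 h. I50 was the concentration giving 50% inhibition of proliferation relative to controls.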

Mus musculus [2] = assay: Percent increase in life span of p388 leukemia induced mice was determined at a dose of 100 mg/kg upon ip administration on days 1-5; format: functional; details: route intraperitoneal
How it was run: (§1)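 Mice implanted with 10⁶ P388 leukemia cells were dosed intraperitoneally once daily on days 1-5 after implant. Activity is expressed as % increase in life span, and 30-day survivors were recorded.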

[3] = (§2) Half life was measured at pH 7; format: ADME
How it was run: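 Stability in pH 7 buffer, followed by HPLC; reported as half-life. The method is taken from an earlier paper.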

Mus musculus [4] = assay: Percent increase in life span of p388 leukemia induced mice was determined at a dose of 200 mg/kg upon ip administration on days 1-5; format: functional; details: route intraperitoneal; how it was run: as §1
L1210 [5] = assay: Size distribution of cells (concuM); format: functional, Mus musculus
How it was run: (§3)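 L1210 suspension cultures with agent for 30 min or 18 h, then a 4-h labelling period. Size distribution was measured on a Model ZH Coulter Counter. The value is the instrument setting at the peak of cell size; higher settings mean larger cells.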

L1210 [6] = assay: percent synthesis of protein in L1210 cells when incubated with the compound for 18 hr using [3H]-L-Leu as radioligand; format: functional, Mus musculus
How it was run: (§4)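 Protein synthesis in L1210 suspension cultures preincubated with agent for 30 min or 18 h. [4,5-3H]-L-leucine was then added, and incorporation into protein was sampled hourly over 4 h. Values are 4-h incorporation as % of untreated control.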

L1210 [7] = assay: percent synthesis of RNA in L1210 cells when incubated with compound for 30 min using […] as radioligand; format: functional, Mus musculus
How it was run: (§5)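 RNA synthesis in L1210 suspension cultures preincubated with agent for 30 min or 18 h. [5-3H]Urd was then added, and incorporation into RNA was sampled hourly over 4 h. Values are 4-h incorporation as % of untreated control.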

L1210 [8] = assay: percent synthesis of DNA in L1210 cells when incubated with the compound for 30 min using […] as radioligand; format: functional, Mus musculus
How it was run: (§6)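 DNA synthesis in L1210 suspension cultures preincubated with agent for 30 min or 18 h. [3H]dThd was then added to the medium, and incorporation into DNA was sampled at 1-h intervals over 4 h. Values are for the 4-h labelling period, as % of untreated control.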

L1210 [9] = assay: percent synthesis of RNA in L1210 cells when incubated with compound for 18 h using […] as radioligand (conc umol); format: functional, Mus musculus; how it was run: as §5
L1210 [10] = assay: Size distribution of cells; format: functional, Mus musculus; how it was run: as §3
L1210 [11] = assay: percent synthesis of protein in L1210 cells when incubated with the compound for 30 min using [3H]L-Leu as radioligand; format: functional, Mus musculus; how it was run: as §4
L1210 [12] = assay: percent synthesis of protein in L1210 cells when incubated with the compound for 18 hr uusing [3H]-L-Leu as radioligand; format: functional, Mus musculus; how it was run: as §4
L1210 [13] = assay: percent synthesis of RNA in L1210 cells when incubated with compound for 18 h using […] as radioligand; format: functional, Mus musculus; how it was run: as §5
L1210 [14] = assay: Number of cells present measured with the Coulter counter; format: functional, Mus musculus
How it was run: (§7)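 L1210 suspension cultures with agent for 30 min or 18 h, then a further 4 h with radiolabelled precursor. Cells were counted by Coulter counter and expressed as R, the count relative to the initial cell number (R = 1.0). R < 1.0 means a fall below the starting number; R > 1.0 means proliferation.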

L1210 [15] = assay: Number of cells present measured with the Coulter counter(concuM); format: functional, Mus musculus; how it was run: as §7
L1210 [16] = assay: percent synthesis of DNA in L1210 cells when incubated with the compound for 18 h using […] as radioligand; format: functional, Mus musculus; how it was run: as §6
Mus musculus [17] = assay: Percent increase in life span of p388 leukemia induced mice was determined at a dose of 25 mg/kg upon ip administration on days 1-5; format: functional; details: route intraperitoneal; how it was run: as §1
[18] = as §2; format: ADME; remark: listed apart in the source
How it was run: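 Stability in pH 7 buffer, with decomposition followed by HPLC and the half-life taken from it.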

L1210 [19] = assay: percent synthesis of protein in L1210 cells when incubated with the compound for 30 min using [3H]L-Leu as radioligand at 50 uM conc.; format: functional, Mus musculus; how it was run: as §4
L1210 [20] = assay: percent synthesis of RNA in L1210 cells when incubated with compound for 30 min using [3H]dThd as radioligand at 25 uM conc.; format: functional, Mus musculus; details: in the assay text read “[5-3H]Urd” for “[3H]dThd”; how it was run: as §5
L1210 [21] = assay: percent synthesis of DNA in L1210 cells when incubated with the compound for 30 min using […] as radioligand at 50 uM conc.; format: functional, Mus musculus; how it was run: as §6
L1210 [22] = assay: percent synthesis of DNA in L1210 cells when incubated with the compound for 18 hr using […] as radioligand at 25 uM conc.; format: functional, Mus musculus; how it was run: as §6
L1210 [23] = assay: percent synthesis of RNA in L1210 cells when incubated with compound for 18 hr using […] as radioligand at 25 uM conc.; format: functional, Mus musculus; how it was run: as §5
L1210 [24] = assay: Number of cells present measured with the Coulter counter at 50 uM conc.; format: functional, Mus musculus; how it was run: as §7
L1210 [25] = assay: percent synthesis of RNA in L1210 cells when incubated with compound for 30 min using […] as radioligand at 10 uM conc.; format: functional, Mus musculus; how it was run: as §5
L1210 [26] = assay: percent synthesis of protein in L1210 cells when incubated with the compound for 30 min using [3H]L-Leu as radioligand at 10 uM conc.; format: functional, Mus musculus; how it was run: as §4
L1210 [27] = assay: percent synthesis of protein in L1210 cells when incubated with the compound for 18 hr using [3H]-L-Leu as radioligand at 10 uM conc.; format: functional, Mus musculus; how it was run: as §4
L1210 [28] = assay: percent synthesis of RNA in L1210 cells when incubated with compound for 30 min using [3H]dThd as radioligand at 50 uM conc.; format: functional, Mus musculus; details: in the assay text read “[5-3H]Urd” for “[3H]dThd”; how it was run: as §5
L1210 [29] = assay: percent synthesis of DNA in L1210 cells when incubated with the compound for 18 h using […] as radioligand at 50 uM conc.; format: functional, Mus musculus; how it was run: as §6
L1210 [30] = assay: percent synthesis of protein in L1210 cells when incubated with the compound for 18 hr using [3H]-L-Leu as radioligand at 25 uM conc.; format: functional, Mus musculus; how it was run: as §4
L1210 [31] = assay: percent synthesis of DNA in L1210 cells when incubated with the compound for 30 min using […] as radioligand at 10 uM conc.; format: functional, Mus musculus; how it was run: as §6
L1210 [32] = assay: percent synthesis of RNA in L1210 cells when incubated with compound for 18 hr using […] as radioligand at 50 uM conc.; format: functional, Mus musculus; how it was run: as §5
L1210 [33] = assay: Size distribution of cells at 10 uM conc.; format: functional, Mus musculus; how it was run: as §3
L1210 [34] = assay: percent synthesis of DNA in L1210 cells when incubated with the compound for 30 min using […] as radioligand at 25 uM conc.; format: functional, Mus musculus; how it was run: as §6
L1210 [35] = assay: percent synthesis of protein in L1210 cells when incubated with the compound for 30 min using [3H]L-Leu as radioligand at 25 uM conc.; format: functional, Mus musculus; how it was run: as §4
L1210 [36] = assay: Number of cells present measured with the Coulter counter at 10 uM conc.; format: functional, Mus musculus; how it was run: as §7
L1210 [37] = assay: percent synthesis of protein in L1210 cells when incubated with the compound for 18 hr using [3H]-L-Leu as radioligand at 50 uM conc.; format: functional, Mus musculus; how it was run: as §4
L1210 [38] = assay: percent synthesis of RNA in L1210 cells when incubated with compound for 18 h using […] as radioligand at 10 uM conc.; format: functional, Mus musculus; how it was run: as §5
L1210 [39] = assay: Size distribution of cells at 25 uM conc.; format: functional, Mus musculus; how it was run: as §3
L1210 [40] = assay: Number of cells present measured with the Coulter counter at 25 uM conc.; format: functional, Mus musculus; how it was run: as §7
L1210 [41] = assay: Size distribution of cells at 50 uM conc.; format: functional, Mus musculus; how it was run: as §3
L1210 [42] = assay: percent synthesis of DNA in L1210 cells when incubated with the compound for 18 h using [3H]dUrd as radioligand at 10 uM conc.; format: functional, Mus musculus; details: in the assay text read “[3H]dThd” for “[3H]dUrd”; how it was run: as §6

SMILES: CN(N=O)C(=O)Nc1ccc(NC(=O)C2OC(n3ccc(=O)[nH]c3=O)C(O)C2O)cc1 (stereo not drawn)
IC50 (HEp-2): 33 µM | IC50 (L1210 [1]): > 90 µM | ILS at 100 mg/kg (Mus musculus [2]): 56% | half-life [3]: 120 min

SMILES: Cc1cn(C2CC(O)C(C(=O)NCCN(N=O)C(=O)Nc3ccccc3)O2)c(=O)[nH]c1=O (stereo not drawn)
IC50 (HEp-2): 90 µM | ILS at 200 mg/kg (Mus musculus [4]): 14% | IC50 (L1210 [1]): > 90 µM | half-life [3]: 42 min

SMILES: O=NN(CCCl)C(=O)NCC1OC(n2ccc(=O)[nH]c2=O)CC1O (stereo not drawn)
IC50 (HEp-2): 14 µM | Cell size (L1210 [5]): 67.5 and 65 and 82.5 | Control (L1210 [6]): 474% and 254% | Control (L1210 [7]): 87% and 79% and 80% | Control (L1210 [8]): 98% and 103% and 100% | IC50 (L1210 [1]): 12 µM | Control (L1210 [9]): 455% | Cell size (L1210 [10]): 60 and 82.5 and 75 | Control (L1210 [11]): 96% and 92% and 95% | Control (L1210 [12]): 658% | Control (L1210 [13]): 554% and 276% | Cell no (L1210 [14]): 1.06 and 1.08 and 1.09 and 0.77 and 0.99 | half-life [3]: 240 min | Cell no (L1210 [15]): 0.54 | Control (L1210 [16]): 189% and 192% and 152% | ILS at 25 mg/kg (Mus musculus [17]): 191%

T1/2 [18]: 52.5 min
SMILES: O=NN(C(=O)NC1CCCCC1)C1CCCCC1

SMILES: Cc1cn(C2CC(O)C(CNC(=O)N(CCCl)N=O)O2)c(=O)[nH]c1=O (stereo not drawn)
Control (L1210 [19]): 111% | Control (L1210 [20]): 88% | IC50 (HEp-2): 10 µM | Control (L1210 [21]): 85% | Control (L1210 [22]): 171% | Control (L1210 [23]): 374% | Cell no (L1210 [24]): 1.06 and 0.64 | Control (L1210 [25]): 85% | IC50 (L1210 [1]): 5 µM | Control (L1210 [26]): 83% | Control (L1210 [27]): 257% | Control (L1210 [28]): 87% | Control (L1210 [29]): 147% | Control (L1210 [30]): 455% | Control (L1210 [31]): 108% | Control (L1210 [32]): 539% | half-life [3]: 360 min | Cell size (L1210 [33]): 60 and 80 | Control (L1210 [34]): 98% | Control (L1210 [35]): 99% | Cell no (L1210 [36]): 1.08 and 1.21 | Control (L1210 [37]): 597% | Control (L1210 [38]): 217% | Cell size (L1210 [39]): 57.5 and 80 | Cell no (L1210 [40]): 1.08 and 0.92 | Cell size (L1210 [41]): 55 and 85 | Control (L1210 [42]): 145% | ILS at 25 mg/kg (Mus musculus [17]): 135%
